Source: ChEMBL document CHEMBL4680190, “Imidazo[2,1-b] [1,3,4]thiadiazoles with antiproliferative activity against primary and gemcitabine-resistant pancreatic cancer cells” (Eur J Med Chem, 2020)
Active and inactive are the calls of the source. The rule behind the calls is not given here.

What was measured:
[1] = Antiproliferative activity against human SUIT-2 cells assessed as reduction in cell growth incubated for 72 hrs by SRB assay; assay type: functional, cell-based; conditions: SUIT-2, 72 h
In short: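 SUIT-2 cells seeded at 3 × 10³/well in triplicate and left 24 h at 37 °C. Cells were fixed with cold TCA, stained with 0.4% SRB in 1% acetic acid and dissolved in Tris pH 8.8. A490/A540 was read vs vehicle, corrected for day-0 OD. IC50 came from nonlinear curve fit; mean of three experiments.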

CAPAN-1 = assay: Antiproliferative activity against human Capan-1 cells assessed as reduction in cell growth incubated for 72 hrs by SRB assay; assay type: functional, cell-based; conditions: CAPAN-1, 72 h
In short: (§1)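 Cells were seeded in triplicate at 3×10³/well (Panc-1, Panc-1R, PDAC-3) or 5×10³/well (Capan-1) and preincubated 24 h at 37 °C. Fixation was cold TCA, staining 0.4% SRB, solubilisation Tris pH 8.8, read at 490/540 nm. Growth was taken versus vehicle, day-0 corrected, and IC50 fitted nonlinearly; three independent experiments, mean ± SEM.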

PANC-1 = assay: Antiproliferative activity against human Panc-1 cells assessed as reduction in cell growth incubated for 72 hrs by SRB assay; assay type: functional, cell-based; conditions: PANC-1, 72 h; in short: as §1
[2] = target: Focal adhesion kinase 1 (Homo sapiens) (UniProt Q05397); assay: Inhibition of PTK2 in human SUIT-2 cells assessed as inhibition of PTK2 phosphorylation at Y397 residue at 5XIC50 incubated for 24 hrs by western blot analysis; assay type: cell-based
[3] = target: Focal adhesion kinase 1 (Homo sapiens) (UniProt Q05397); assay: Inhibition of PTK2 in human CAPAN-1 cells assessed as inhibition of PTK2 phosphorylation at Y397 residue at 5XIC50 incubated for 24 hrs by western blot analysis; assay type: cell-based
[4] = target: Focal adhesion kinase 1 (Homo sapiens) (UniProt Q05397); assay: Inhibition of PTK2 in human Panc-1 cells assessed as inhibition of PTK2 phosphorylation at Y397 residue at 5XIC50 incubated for 24 hrs by western blot analysis; assay type: cell-based
[5] = Antiproliferative activity against human PDAC-3 cells assessed as inhibition of cell growth incubated for 72 hrs by SRB assay; assay type: functional, cell-based; conditions: PDAC-3, 72 h; in short: as §1
[6] = Antiproliferative activity against gemicitabine-resistant human Panc-1R cells incubated for 72 hrs by SRB assay; assay type: functional, cell-based; conditions: PANC-1, 72 h; in short: as §1

Chain of Focal adhesion kinase 1 (Homo sapiens) (Q05397 2-1052 limits assumed): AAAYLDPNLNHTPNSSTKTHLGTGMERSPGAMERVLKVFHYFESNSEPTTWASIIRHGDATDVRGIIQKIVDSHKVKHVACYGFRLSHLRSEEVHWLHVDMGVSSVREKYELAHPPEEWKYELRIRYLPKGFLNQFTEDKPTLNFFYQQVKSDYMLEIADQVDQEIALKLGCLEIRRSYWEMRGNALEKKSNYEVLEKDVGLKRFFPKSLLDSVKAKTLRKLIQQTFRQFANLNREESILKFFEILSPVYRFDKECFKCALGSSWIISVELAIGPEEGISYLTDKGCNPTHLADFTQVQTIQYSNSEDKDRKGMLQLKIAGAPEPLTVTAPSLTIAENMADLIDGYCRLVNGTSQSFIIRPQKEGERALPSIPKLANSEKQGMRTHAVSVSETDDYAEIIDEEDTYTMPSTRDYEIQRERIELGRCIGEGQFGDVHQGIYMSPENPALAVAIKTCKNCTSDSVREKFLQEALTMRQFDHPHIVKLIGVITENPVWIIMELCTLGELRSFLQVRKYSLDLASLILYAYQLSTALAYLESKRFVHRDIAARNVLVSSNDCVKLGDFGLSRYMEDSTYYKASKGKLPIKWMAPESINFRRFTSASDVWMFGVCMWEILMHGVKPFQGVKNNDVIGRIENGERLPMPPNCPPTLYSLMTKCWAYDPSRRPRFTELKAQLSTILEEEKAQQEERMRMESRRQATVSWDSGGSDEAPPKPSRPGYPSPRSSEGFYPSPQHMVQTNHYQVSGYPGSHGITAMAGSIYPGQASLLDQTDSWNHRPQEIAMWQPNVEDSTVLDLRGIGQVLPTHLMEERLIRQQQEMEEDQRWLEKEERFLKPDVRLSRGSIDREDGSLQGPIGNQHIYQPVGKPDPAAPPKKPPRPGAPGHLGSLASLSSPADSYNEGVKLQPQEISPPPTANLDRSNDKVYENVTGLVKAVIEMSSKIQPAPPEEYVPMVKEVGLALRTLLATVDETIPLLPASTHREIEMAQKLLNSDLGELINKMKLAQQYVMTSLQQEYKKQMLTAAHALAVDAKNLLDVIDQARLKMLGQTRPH

SMILES | IC50 [1] [µM] | IC50 (CAPAN-1) [µM] | IC50 (PANC-1) [µM] | inhibition [2] | inhibition [3] | inhibition [4] | IC50 [5] [µM] | IC50 [6] [µM]
COc1ccc(OC)c(-c2nc3sc(-c4c[nH]c5ccccc45)nn3c2C=O)c1 | 13 | > 16 | > 16 | – | – | – | – | –
Cn1cc(-c2nn3cc(-c4ccsc4)nc3s2)c2ccccc21 | – | – | – | Active | Active | Active | – | –
O=c1[nH]cc(F)c(=O)[nH]1 [FLUOROURACIL] | 0.91 | 0.47 | 4.3 | – | – | – | 0.56 | 4.5
Nc1ccn([C@@H]2O[C@H](CO)[C@@H](O)C2(F)F)c(=O)n1 [GEMCITABINE] | 0.01 | 0.02 | 0.15 | – | – | – | 0.03 | > 10
COc1cccc(-c2nc3sc(-c4c[nH]c5ccccc45)nn3c2C=O)c1 | 11.5 | > 16 | > 16 | – | – | – | – | –
O=Cc1c(-c2ccc(F)cc2)nc2sc(-c3c[nH]c4ccccc34)nn12 | 7.93 | 8.83 | 10.5 | – | – | – | – | –
c1ccc2c(-c3nn4cc(-c5ccsc5)nc4s3)c[nH]c2c1 | – | – | – | Active | Active | Active | – | –
O=Cc1c(-c2ccccc2)nc2sc(-c3c[nH]c4ccccc34)nn12 | 9.56 | 10.5 | 12.4 | – | – | – | – | –
COc1ccc(OC)c(-c2nc3sc(-c4cn(C)c5ccccc45)nn3c2C=O)c1 | 12.5 | 5.73 | > 16 | – | – | – | – | –
COc1ccc(OC)c(-c2nc3sc(-c4c[nH]c5ccc(Br)cc45)nn3c2C=O)c1 | 8.7 | 8.24 | 10.6 | – | – | – | – | –
